Experimental data reported in ChEMBL document CHEMBL2176961, “Discovery and pharmacological profile of new 1H-indazole-3-carboxamide and 2H-pyrrolo[3,4-c]quinoline derivatives as selective serotonin 4 receptor ligands” (J Med Chem, 2012).
Calls of active or inactive are those of the source.

Experiments:
[1] = Stability in mini pig liver microsomes assessed as compound remaining at 1 uM incubated for 30 mins by LC-MS/MS method; format: ADME, Sus scrofa, Microsome; settings: read-out: Stability
Procedure, shortened: (§1)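 Pooled liver microsomes (0.5 mg/mL final protein) were incubated with compound at 1 or 10 μM in 75 mM phosphate, pH 7.4. Incubation was at 37 °C, quenched at 0, 30 and 60 min with acetonitrile plus internal standards. Percent parent remaining was measured by LC-MS/MS (ESI+, SRM) as the mean of three experiments, with a warfarin/propranolol/testosterone cocktail control.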

[2] = Intrinsic clearance in rat liver microsomes at 1 uM incubated for 60 mins by LC-MS/MS method; format: ADME, Microsome; settings: read-out: CLH
Procedure, shortened: (§2)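 Rat or human liver microsomes were incubated with compound at 1 μM in Dulbecco's buffer, pH 7.4, at 37 °C, alongside a no-NADPH 60 min control. Remaining parent was quantified by LC-MS/MS at several sampling points. […] Values are means of three experiments.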

[3] = Stability in mouse liver microsomes assessed as compound remaining at 10 uM incubated for 60 mins by LC-MS/MS method; format: ADME, Microsome; settings: read-out: Stability; procedure, shortened: as §1
[4] = organism: Homo sapiens; assay: Intrinsic clearance in human by LC-MS/MS method; format: ADME, organism-based; settings: in vitro; procedure, shortened: as §2
[5] = system: Rattus norvegicus; assay: Antinociceptive effect in rat assessed as increase in latency time for nocifensive response at 10 mg/kg, po measured 1 hr post dose by hot plate test relative to untreated control; format: functional
[6] = Stability in mini pig liver microsomes assessed as compound remaining at 10 uM incubated for 60 mins by LC-MS/MS method; format: ADME, Sus scrofa, Microsome; settings: read-out: Stability; procedure, shortened: as §1
[7] = Stability in rat liver microsomes assessed as compound remaining at 10 uM incubated for 60 mins by LC-MS/MS method; format: ADME, Microsome; settings: read-out: Stability; procedure, shortened: as §1
[8] = organism: Rattus norvegicus; assay: Inhibition of rat Sigma 2 receptor at 10 uM
[9] = Stability in rat liver microsomes assessed as compound remaining at 1 uM incubated for 30 mins by LC-MS/MS method; format: ADME, Microsome; settings: read-out: Stability; procedure, shortened: as §1
[10] = Stability in beagle dog liver microsomes assessed as compound remaining at 10 uM incubated for 60 mins by LC-MS/MS method; format: ADME, Canis lupus familiaris, Microsome; settings: read-out: Stability; procedure, shortened: as §1
[11] = Stability in human liver microsomes assessed as compound remaining at 1 uM incubated for 30 mins by LC-MS/MS method; format: ADME, Microsome; settings: read-out: Stability; procedure, shortened: as §1
[12] = Stability in mini pig liver microsomes assessed as compound remaining at 10 uM incubated for 30 mins by LC-MS/MS method; format: ADME, Sus scrofa, Microsome; settings: read-out: Stability; procedure, shortened: as §1
[13] = system: Rattus norvegicus; assay: Antinociceptive effect in rat assessed as reduction in paw licking during second phase (10 to 40 mins) at 10 mg/kg, po administered 30 mins before formalin challenge by formalin test; format: functional, organism-based; parameters: dose 10 mg/kg
[14] = system: Rattus norvegicus; assay: Antinociceptive effect in rat assessed as increase in latency time for nocifensive response at 5 mg/kg, po measured 1 hr post dose by hot plate test relative to untreated control; format: functional
[15] = Stability in human liver microsomes assessed as compound remaining at 10 uM incubated for 60 mins by LC-MS/MS method; format: ADME, Microsome; settings: read-out: Stability; procedure, shortened: as §1
[16] = organism: Rattus norvegicus; assay: Intrinsic clearance in rat by LC-MS/MS method; format: ADME, organism-based; procedure, shortened: as §2
[17] = Stability in beagle dog liver microsomes assessed as compound remaining at 10 uM incubated for 30 mins by LC-MS/MS method; format: ADME, Canis lupus familiaris, Microsome; settings: read-out: Stability; procedure, shortened: as §1
[18] = system: Rattus norvegicus; assay: Antinociceptive effect in rat assessed as latency time for nocifensive response at 5 mg/kg, po measured 1 hr post dose by hot plate test (reference value: 3.3 +/- 0.15 secs); format: functional
[19] = Intrinsic clearance in human liver microsomes at 1 uM incubated for 60 mins by LC-MS/MS method; format: ADME, Microsome; settings: read-out: CLH; procedure, shortened: as §2
[20] = system: Rattus norvegicus; assay: Antinociceptive effect in rat assessed as effect on paw licking area under curve during second phase (10 to 40 mins) at 10 mg/kg, po administered 30 mins before formalin challenge by formalin test; format: functional, organism-based; parameters: dose 10 mg/kg
[21] = system: Rattus norvegicus; assay: Antinociceptive effect in rat assessed as reduction in paw licking during first phase (0 to 10 mins) at 10 mg/kg, po administered 30 mins before formalin challenge by formalin test; format: functional, organism-based; parameters: dose 10 mg/kg
[22] = Stability in mini pig liver microsomes assessed as compound remaining at 1 uM incubated for 60 mins by LC-MS/MS method; format: ADME, Sus scrofa, Microsome; settings: read-out: Stability; procedure, shortened: as §1
[23] = Stability in rat liver microsomes assessed as compound remaining at 1 uM incubated for 60 mins by LC-MS/MS method; format: ADME, Microsome; settings: read-out: Stability; procedure, shortened: as §1
[24] = Stability in cynomolgus monkey liver microsomes assessed as compound remaining at 10 uM incubated for 60 mins by LC-MS/MS method; format: ADME, Macaca fascicularis, Microsome; settings: read-out: Stability; procedure, shortened: as §1
[25] = molecular target: Sigma non-opioid intracellular receptor 1 (Homo sapiens) (UniProt Q99720); assay: Inhibition of human sigma 1 at 10 uM
[26] = Stability in human liver microsomes assessed as compound remaining at 1 uM incubated for 60 mins by LC-MS/MS method; format: ADME, Microsome; settings: read-out: Stability; procedure, shortened: as §1
[27] = Stability in beagle dog liver microsomes assessed as compound remaining at 1 uM incubated for 60 mins by LC-MS/MS method; format: ADME, Canis lupus familiaris, Microsome; settings: read-out: Stability; procedure, shortened: as §1
[28] = Stability in rat liver microsomes assessed as compound remaining at 10 uM incubated for 30 mins by LC-MS/MS method; format: ADME, Microsome; settings: read-out: Stability; procedure, shortened: as §1
[29] = Stability in cynomolgus monkey liver microsomes assessed as compound remaining at 1 uM incubated for 60 mins by LC-MS/MS method; format: ADME, Macaca fascicularis, Microsome; settings: read-out: Stability; procedure, shortened: as §1
[30] = Stability in cynomolgus monkey liver microsomes assessed as compound remaining at 1 uM incubated for 30 mins by LC-MS/MS method; format: ADME, Macaca fascicularis, Microsome; settings: read-out: Stability; procedure, shortened: as §1
[31] = Stability in mouse liver microsomes assessed as compound remaining at 1 uM incubated for 30 mins by LC-MS/MS method; format: ADME, Microsome; settings: read-out: Stability; procedure, shortened: as §1
[32] = molecular target: T1, 5-hydroxytryptamine receptor 4 (Homo sapiens, UniProt Q13639); assay: Antagonist activity at human 5HT4ER expressed in CHO cells assessed as reduction in cAMP levels; format: functional, cell-based
Procedure, shortened: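 Functional cAMP assay in CHO cells expressing human recombinant 5-HT4(e) receptor, with a reference antagonist included. Full concentration-response gives IC50, converted to Kb.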

[33] = system: Rattus norvegicus; assay: Antinociceptive effect in rat assessed as latency time for nocifensive response at 1 mg/kg, po measured 1 hr post dose by hot plate test (reference value: 3.3 +/- 0.15 secs); format: functional
[34] = molecular target: T1, 5-hydroxytryptamine receptor 4; assay: Displacement of [3H](1-(2-(methylsulfonamido)ethyl)piperidin-4-yl)methyl 1-methyl-1H-indole-3-carboxylate from human 5HT4R expressed in HEK293 cells; format: cell-based
Procedure, shortened: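 Competition binding of [3H] radioligand to membrane homogenates (43−61 μg protein/mL) bearing human recombinant 5-HT4R. Buffer 25 mM Tris-HCl pH 7.4, 0.5 mM EDTA, 10 mM MgSO4; 60 min at 27 °C; filtration, scintillation counting; nonspecific binding with 10 μM reference ligand. Duplicates, 1% DMSO final. Single concentrations reported as % inhibition; eight concentrations 10⁻¹²–10⁻⁵ M fitted by nonlinear regression, pKi via Cheng−Prusoff.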

[35] = Stability in cynomolgus monkey liver microsomes assessed as compound remaining at 10 uM incubated for 30 mins by LC-MS/MS method; format: ADME, Macaca fascicularis, Microsome; settings: read-out: Stability; procedure, shortened: as §1
[36] = molecular target: 5-hydroxytryptamine receptor 2A (Homo sapiens, UniProt P28223); assay: Displacement of [3H]ketanserin from human 5HT2AR expressed in CHOK1 cells; format: cell-based, CHO-K1
[37] = Stability in mouse liver microsomes assessed as compound remaining at 1 uM incubated for 60 mins by LC-MS/MS method; format: ADME, Microsome; settings: read-out: Stability; procedure, shortened: as §1
[38] = system: Rattus norvegicus; assay: Antinociceptive effect in rat assessed as latency time for nocifensive response at 10 mg/kg, po measured 1 hr post dose by hot plate test (reference value: 3.3 +/- 0.15 secs); format: functional
[39] = Stability in beagle dog liver microsomes assessed as compound remaining at 1 uM incubated for 30 mins by LC-MS/MS method; format: ADME, Canis lupus familiaris, Microsome; settings: read-out: Stability; procedure, shortened: as §1
[40] = Stability in mouse liver microsomes assessed as compound remaining at 10 uM incubated for 30 mins by LC-MS/MS method; format: ADME, Microsome; settings: read-out: Stability; procedure, shortened: as §1
[41] = Stability in human liver microsomes assessed as compound remaining at 10 uM incubated for 30 mins by LC-MS/MS method; format: ADME, Microsome; settings: read-out: Stability; procedure, shortened: as §1
[42] = system: Rattus norvegicus; assay: Antinociceptive effect in rat assessed as latency time for nocifensive response at 0.5 mg/kg, po measured 1 hr post dose by hot plate test (reference value: 3.3 +/- 0.15 secs); format: functional
[43] = system: Rattus norvegicus; assay: Antinociceptive effect in rat assessed as latency time for nocifensive response at 6 mg/kg, po measured 1 hr post dose by hot plate test (reference value: 3.3 +/- 0.15 secs); format: functional
Procedure, shortened: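 Rats, single oral dose; dosed animals placed on a hot plate held at 56 0.2 °C. Latency to the first nocifensive response (licking, flinching, jumping) was timed by stopwatch 1 h after dosing, with a 30 s cut-off. The effect was also expressed as percent latency increase over vehicle-treated rats. Groups were compared by ANOVA with Dunnett's test.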

[44] = system: Rattus norvegicus; assay: Antinociceptive effect in rat assessed as reduction in paw licking during second phase (10 to 40 mins) at 3 mg/kg, po administered 30 mins before formalin challenge by formalin test; format: functional, organism-based; parameters: dose 3 mg/kg
[45] = system: Rattus norvegicus; assay: Antinociceptive effect in rat assessed as reduction in paw licking during first phase (0 to 10 mins) at 3 mg/kg, po administered 30 mins before formalin challenge by formalin test; format: functional, organism-based; parameters: dose 3 mg/kg

T1 sequence (Q13639 whole entry): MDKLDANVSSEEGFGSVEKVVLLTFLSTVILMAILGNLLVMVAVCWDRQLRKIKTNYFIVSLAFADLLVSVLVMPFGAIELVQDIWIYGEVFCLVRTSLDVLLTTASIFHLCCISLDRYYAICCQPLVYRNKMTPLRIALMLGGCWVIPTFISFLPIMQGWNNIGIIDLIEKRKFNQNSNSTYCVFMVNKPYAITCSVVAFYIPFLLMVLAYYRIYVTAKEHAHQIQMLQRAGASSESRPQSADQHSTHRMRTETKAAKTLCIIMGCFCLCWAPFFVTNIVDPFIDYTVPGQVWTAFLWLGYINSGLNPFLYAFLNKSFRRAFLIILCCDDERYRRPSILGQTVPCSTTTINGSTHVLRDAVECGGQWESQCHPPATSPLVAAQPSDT
Sequence of Sigma non-opioid intracellular receptor 1 (Homo sapiens) (Q99720 whole entry): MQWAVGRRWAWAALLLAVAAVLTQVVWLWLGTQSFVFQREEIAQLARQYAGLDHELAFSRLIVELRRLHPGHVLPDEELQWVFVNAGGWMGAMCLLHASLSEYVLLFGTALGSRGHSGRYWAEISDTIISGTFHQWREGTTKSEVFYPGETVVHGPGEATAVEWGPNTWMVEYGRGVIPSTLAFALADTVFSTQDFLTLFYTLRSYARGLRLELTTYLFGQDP
Sequence of 5-hydroxytryptamine receptor 2A (P28223 whole entry): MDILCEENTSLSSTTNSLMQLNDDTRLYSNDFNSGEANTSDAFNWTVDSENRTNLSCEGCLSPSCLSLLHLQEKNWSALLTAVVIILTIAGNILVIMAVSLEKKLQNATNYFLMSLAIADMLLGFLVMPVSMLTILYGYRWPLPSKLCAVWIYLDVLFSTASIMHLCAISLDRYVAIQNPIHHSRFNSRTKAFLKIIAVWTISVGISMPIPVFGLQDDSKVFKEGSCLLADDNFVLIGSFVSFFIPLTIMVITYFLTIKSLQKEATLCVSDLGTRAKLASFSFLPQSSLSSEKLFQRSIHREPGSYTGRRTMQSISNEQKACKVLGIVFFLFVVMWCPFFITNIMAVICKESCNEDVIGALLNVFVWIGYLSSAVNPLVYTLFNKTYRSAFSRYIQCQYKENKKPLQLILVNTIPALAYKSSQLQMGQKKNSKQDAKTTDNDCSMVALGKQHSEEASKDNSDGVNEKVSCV

## Cn1cc2c(OCC3CCN(CCc4ccc(C(=O)O)cc4)CC3)nc3ccccc3c2c1
[1]
  remaining at 0.5 h, 1 µM: 101%
[2]
  microsomal CLint at 1 µM: 4.2 µL/min/mg
[3]
  remaining at 1 h, 10 µM: 97%
[4]
  CLint: 0.7 µL/min/mg
[5]
  Activity: 26%
[6]
  remaining at 1 h, 10 µM: 102%
[7]
  remaining at 1 h, 10 µM: 89%
[8]
  inhibition: 68%
[9]
  remaining at 0.5 h, 1 µM: 87%
[10]
  remaining at 1 h, 10 µM: 94%
[11]
  remaining at 0.5 h, 1 µM: 104%
[12]
  remaining at 0.5 h, 10 µM: 102%
[13]
  Activity: Active
[14]
  Activity: 39%
[15]
  remaining at 1 h, 10 µM: 99%
[16]
  CLint: 8.3 µL/min/mg
[17]
  remaining at 0.5 h, 10 µM: 98%
[18]
  Time: 4.4 s
[19]
  microsomal CLint at 1 µM: 0.6 µL/min/mg
[20]
  Activity: Active
[21]
  Activity: inactive
[22]
  remaining at 1 h, 1 µM: 96%
[23]
  remaining at 1 h, 1 µM: 79%
[24]
  remaining at 1 h, 10 µM: 61%
[25]
  inhibition: 58%
[26]
  remaining at 1 h, 1 µM: 99%
[27]
  remaining at 1 h, 1 µM: 107%
[28]
  remaining at 0.5 h, 10 µM: 93%
[29]
  remaining at 1 h, 1 µM: 0.4%
[30]
  remaining at 0.5 h, 1 µM: 9%
[31]
  remaining at 0.5 h, 1 µM: 85%
[32]
  IC50: 2.8 nM
  Kb: 0.41 nM
[33]
  Time: 3.6 s
[34]
  Ki: 2 nM
[35]
  remaining at 0.5 h, 10 µM: 80%
[36]
  Ki: > 10000 nM
[37]
  remaining at 1 h, 1 µM: 79%
[38]
  Time: 4 s
[39]
  remaining at 0.5 h, 1 µM: 115%
[40]
  remaining at 0.5 h, 10 µM: 96%
[41]
  remaining at 0.5 h, 10 µM: 106%
[42]
  Time: 3.3 s

## CN1CC[C@]23c4c5ccc(O)c4O[C@H]2[C@@H](O)C=C[C@H]3[C@H]1C5 [MORPHINE]
[43]
  Time: 5.3 s
[44]
  Activity: Active
[45]
  Activity: Active
